Key:
[1] = test system: CT-26 cells and MCF-7 cells; assay: Cellular RNS detection, red fluorescent dye, microscopy and flow cytometry; assay type: cell-based; settings: after 4 hours of treatment, CT-26 and MCF-7 cells
Method in brief: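 CT-26 and MCF-7 cells (RPMI 1640, 10% FBS, 37°C, 5% CO2) grown in 24-well plates were preloaded with NO detection reagent for 2 h under normal culture conditions. The reagent was removed, and cells were exposed to test compound for 1, 2 or 4 h, with a commercial HNO donor as positive control. Cells were washed once, and red fluorescence was imaged by inverted fluorescence microscopy.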

[2] = test system: CT-26 cells; assay: Cellular GSH quantitative analysis; assay type: cell-based; settings: 1.0 mM, 0.5 and 2 hours
Method in brief: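 CT-26 cells (RPMI 1640, 10% FBS, 37°C, 5% CO2) seeded in 24-well plates at 40,000 cells/well for 18 h. Medium replaced with serum-free medium containing test compound at various concentrations. After 0.5 or 2 h the cells were lysed and intracellular GSH was measured with a GSH/GSSG assay kit.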

[3] = NO absorption by ILs, gravimetric method; assay type: physicochemical; settings: 30°C until full absorption
Method in brief: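 The system was purged with N2 (60 ml/min, 30 min). NO at atmospheric pressure was then bubbled at about 20 ml/min through about 1 g of test compound held in a metal block at 30°C. Uptake was weighed at regular intervals on a balance (±0.0001 g) until absorption was complete, and expressed as mol NO per mol compound.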

[4] = ITC binding of ILs to cardiolipin; settings: compared with [Ch][Tau] or [EMIm][APA]
Method in brief: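 Isothermal titration calorimetry at 25°C. An aqueous solution of test compound in the syringe was titrated into aqueous 18:1 cardiolipin in the sample cell. One small injection was followed by 28 larger injections, each lasting 10 s, with 120 s between injections and stirring at 1001 rpm. The binding constant was obtained from analysis of the calorimetric data.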

[5] = HNO release half-life of IL-NONOates in PBS, UV absorbance decay at 330 nm; assay type: physicochemical; settings: IL-NONOate formed from the IL; 37°C, pH 7.4, 0.01 M phosphate buffer (PBS)

| t1/2 (HNO release half-life) [5] [min] | SMILES | Absorption capacity [3] | further results |
| --- | --- | --- | --- |
| – | [Na+].[Na+].[O-][N+]([O-])=NO [AS, Na2N2O3] | – | intracellular RNS level [1]: failed to achieve this goal; intracellular GSH levels [2]: restoration of GSH |
| 1061 | C[N+](C)(C)CCO.NCCC(=O)[O-] [[Ch][APA]] | 1.70 mol NO per mol of IL | binding constant with CL, comparison [4]: significantly higher |
| – | C[N+](C)(C)CCO.NCCS(=O)(=O)[O-] [[Ch][Tau]] | 1.67 mol NO per mol of IL | – |
| – | C1CCC2=NCCCN2CC1.NCCS(=O)(=O)O [[DBU][Tau]] | 2.79 mol NO per mol of IL | – |
| 324 | CCn1cc[n+](C)c1.NCS(=O)(=O)[O-] [[EMIm][AMS]] | 1.38 mol NO per mol of IL | – |
| 996 | CCn1cc[n+](C)c1.NCCC(=O)[O-] [[EMIm][APA]] | 2.11 mol NO per mol of IL | – |
| 959 | CCn1cc[n+](C)c1.NCCCS(=O)(=O)[O-] [[EMIm][APS]] | 2.79 mol NO per mol of IL | – |
| – | CCn1cc[n+](C)c1.NCCS(=O)(=O)[O-] [[EMIm][Tau]] | 2.28 mol NO per mol of IL | – |
| – | C[N+](C)(CCO)CCO.NCCS(=O)(=O)[O-] [[HEMN][Tau]] | 2.51 mol NO per mol of IL | – |

| SMILES | t1/2 (HNO release half-life) [5] [min] | Absorption capacity [3] | further results |
| --- | --- | --- | --- |
| CCCCCCCCCCCCCC[P+](CCCCCC)(CCCCCC)CCCCCC.NCCS(=O)(=O)[O-] [[P66614][Tau]] | 325 | 3.33 mol NO per mol of IL | – |

Source: paper PMC7673712 (Science Advances, 2020)
